Source: PubChem (several laboratories)
NR2E3 ag-1: activates human photoreceptor nuclear receptor NR2E3; Q9Y5X4; GST-NR2E3/biotin-RetCOR TR-FRET, 1536-well; inhibition of corepressor binding, % at 4.78 µM; hit rate 0.12% among 320,000; AID 2300;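 active means percent inhibition above the cutoff of mean plus 3 SD of all tested compounds, set per screening campaign, cut at about 20% in these data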;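 further: 0% = DMSO wells and 100% = biotin wells as full block of FRET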
Target sequence (Q9Y5X4 whole entry, looked up): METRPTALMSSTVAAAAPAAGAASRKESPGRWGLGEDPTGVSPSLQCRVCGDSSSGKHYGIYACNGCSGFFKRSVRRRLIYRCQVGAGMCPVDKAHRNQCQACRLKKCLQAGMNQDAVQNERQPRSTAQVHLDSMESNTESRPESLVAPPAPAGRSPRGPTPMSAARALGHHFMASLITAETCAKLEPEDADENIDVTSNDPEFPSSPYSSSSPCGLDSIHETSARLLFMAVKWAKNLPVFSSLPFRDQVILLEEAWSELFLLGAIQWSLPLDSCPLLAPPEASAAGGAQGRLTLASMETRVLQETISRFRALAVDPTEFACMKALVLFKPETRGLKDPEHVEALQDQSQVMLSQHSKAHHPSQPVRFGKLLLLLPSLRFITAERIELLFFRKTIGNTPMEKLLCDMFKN
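System: GST-tagged NR2E3 plus biotinylated RetCOR corepressor; Buffer or medium: pH 7.5 Tris-based buffer; Probe or stimulus: RetCOR corepressor, biotinylated, 7 nM; Doses: compound at 4.8 µM, single dose; Schedule: 5 h incubation at 4 °C; Technique: time-resolved FRET; Evaluation: percent inhibition of TR-FRET ratio; Replication: one well per compound, singlicate testing.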
NR2E3 ag-2: activates human NR2E3 receptor. Q9Y5X4. CHO-S Gal4-NCOR/VP16-NR2E3 two-hybrid, luciferase. inhibition of corepressor binding, % at 3.98 µM. hit rate 0.35% among 360,000. AID 602229;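 active means inhibition above the mean of all tested compounds plus 3 SD, cut at about 70% in these data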;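 further: 0% = DMSO with NR2E3 transfected cells and 100% = cells lacking NR2E3 construct; higher means lower luciferase signal from less NR2E3 corepressor binding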
PG9 Ab binder: binds the HIV-1 gp120 antibody PG9 | hit rate 0.43% among 360,000 | inhibition, % at 6.7 µM | AID 624416 | TR-FRET gp120-PG9 antibody binding; in the data active means inhibition above about 8.5%
MC4R antagonist: blocks human MC4R cAMP signaling; P32245; MC4R-expressing cells, MTII-stimulated cAMP, LANCE TR-FRET; inhibition, % at 6.5 µM; hit rate 0.48% among 360,000; AID 540295;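 active means inhibition above its plate's cutoff, the mean of tested wells on that plate plus 3 SD, cut at about 29% in these data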;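 further: 0% = Melanotan II alone and 100% = Melanotan II plus saturating MCL0020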
Target sequence (P32245 whole entry, looked up): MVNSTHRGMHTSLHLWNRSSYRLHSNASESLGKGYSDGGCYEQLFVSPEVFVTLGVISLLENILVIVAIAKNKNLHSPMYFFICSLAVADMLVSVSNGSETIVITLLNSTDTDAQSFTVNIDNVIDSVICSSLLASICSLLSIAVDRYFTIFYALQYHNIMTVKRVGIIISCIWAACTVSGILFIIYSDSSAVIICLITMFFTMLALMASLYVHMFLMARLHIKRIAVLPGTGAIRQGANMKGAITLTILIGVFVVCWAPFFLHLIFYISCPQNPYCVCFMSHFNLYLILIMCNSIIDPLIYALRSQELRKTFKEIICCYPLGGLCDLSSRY
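System – human MC4R-expressing U2OS cells · Also added – Melanotan II · Dosing – one concentration, 6.5 µM nominal · Timing – 30-min compound, 1-h challenge, 1-h detection, room temperature · Measured by – Eu-cAMP/anti-cAMP TR-FRET, emission 671 nm · Replicates – singlicate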
MC4R ag barr: activates human MC4R beta-arrestin recruitment; P32245; U2OS MC4R beta-arrestin complementation, luminescence; percent of melanotan II response, DMSO zero; activation, % at 8.9 µM; hit rate 0.98% among 360,000;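 active means activation above a per-plate cutoff, the mean activation of sample wells on that plate plus 3 SD, cut at about 8% in these data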
NR1D1 modulator: Rev-erb alpha (human) modulation; P20393; Rev-erbα–FITC-DNA binding, fluorescence polarization, 90 min; activity, % at 10 µM; hit rate 0.79% among 370,000; AID 1259318;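 active means activity above about 14%, limit read from the data; passing the limit was not always enough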;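 further: 0% = DMSO wells with 35 nM protein and 100% = DMSO wells with 750 nM protein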
NR1D1 mod conf: Rev-erb alpha (human) modulation, hit confirmation | hit rate 61% among 3,000 | activation, % at 25 µM | AID 1259319 | shares compounds with NR1D1 modulator | Rev-erb alpha FITC-DNA binding, fluorescence polarization, 90 min;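 active means activation at or above a set limit, or at least 3 SD above the negative control mean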;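 further: 0% = 35 nM protein with DMSO and 100% = 750 nM protein high control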
RORg counter: RORgamma DNA-binding activity, dose-response counter-screen | shares compounds with NR1D1 modulator | purified RORgamma protein-FITC-DNA binding, fluorescence polarization | IC50, µM | hit rate 8% among 910;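 active means Compounds whose fitted half-maximal concentration for disrupting protein-DNA binding is below 10 micromolar; the record names Rev-erb in its text, so the target is in doubt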
* hit, by the source's call; i = inactive; / = no result given. The list is not random: actives were taken first. Their share in the collection is about 2.7%.

SMILES	NR2E3 ag-1	NR2E3 ag-2	PG9 Ab binder	MC4R antagonist	MC4R ag barr	NR1D1 modulator	NR1D1 mod conf	others
CNC(=S)N/N=C(\C)c1ccc(Cl)c(Cl)c1	1.3	-1.7	-2.5	6.1	0.4	-1.0	/
COc1ccc(-c2csc(NC(=O)C3=COCCO3)n2)c(OC)c1	-1.3	-104.7	0.3	1.5	-2.7	1.5	/
COc1ccc(NCc2nnc(SCC(=O)c3ccc(OC)cc3)o2)cc1	-1.7	-33.9	1.1	15.2	-0.2	3.4	/
COCCN(CCOC)C(=O)CN1C(=O)NC(Cc2c[nH]c3ccccc23)C1=O (centres undefined)	1.7	-18.6	-1.0	4.0	-1.5	-1.8	/
CC(=O)c1cc2c(cc1NC(=O)c1cccc(S(=O)(=O)N3CCN(C)CC3)c1)OCO2	3.2	1.5	1.6	-2.3	-0.5	19.8*	5.2
COc1cccc(-c2c(C#N)c(SC)nc3cc(C)nn23)c1	1.2	-7.2	0.2	10.8	2.0	38.9*	17.8
CC(=O)/C(=C\N(C)C)Sc1ccc(Cl)cc1	0.4	-2.8	-1.7	12.1	2.1	-2.8	/
Cc1cc(C)n(-c2nnc(C)n2NS(C)(=O)=O)n1	1.0	4.0	0.4	1.2	-0.9	1.1	/
CCc1cc2cc(C)c(C)cc2nc1SCC(=O)Nc1cc(C)on1	-0.2	-9.0	-2.7	10.9	1.1	35.6*	2.4
COc1ccccc1-c1nc(SCC(=O)Nc2cc(C)on2)c2c(=O)n(C)c(=O)n(C)c2n1	1.8	-3.1	-0.4	22.6	-1.8	71.7*	60.1*	RORg counter=i
N#Cc1ccc(OCC(=O)NNC(=S)NC(=O)C2CC2)cc1	/	7.8	-0.5	7.1	-2.1	-2.2	/
COc1ccc(-c2nsc3c(N4CCN(S(=O)(=O)c5ccccc5F)CC4)ncnc23)cc1	-1.2	-17.1	1.8	4.6	0.8	31.5*	12.8
CC(C)c1ccccc1OCC(O)CN1CCN(S(=O)(=O)c2ccc([N+](=O)[O-])cc2)CC1 (centres undefined)	2.7	-3.2	-1.9	-6.2	5.5	-7.6	/
CCC(=O)Nc1c2c(nn1-c1ccc(OC)cc1)CS(=O)C2 (centres undefined)	1.4	-14.8	-0.4	17.7	0.3	-0.2	/
O=C(CN1C(=O)NC(Cc2ccccc2)C1=O)Nc1ccc(OC(F)(F)F)cc1 (centres undefined)	2.1	6.0	-0.3	2.1	0.8	14.5*	-7.5
CCCCOCCCNC(=O)C[C@@H]1C[C@@]2(C(=O)OCC)CCC=C2N(CCC2=CCCCC2)C1=O	/	2.1	-1.8	/	/	-7.1	/
O=C(CCn1c(=O)c2cccn2c2cccnc21)NCc1cccc(Cl)c1	-0.4	-24.8	-1.6	5.9	0.2	63.6*	64.3*	RORg counter=4.27*
CCc1cc2ccc(OC)cc2nc1SCC(=O)Nc1cc(C)on1	-1.0	-11.1	1.3	6.3	3.8	75.5*	56.9*	RORg counter=>40
CCN(CC)c1ccc2cc(-c3nc4ccccc4[nH]3)c(=O)oc2c1	-1.4	-46.5	/	2.2	4.9	/	/
Cc1nc2nc(SCC(=O)O)nn2c(C)c1Cc1c(F)cccc1Cl	-0.3	-23.0	1.3	0.7	-0.6	0.0	/
COc1ccc(OC)c(N=c2oc3c(OC)cccc3cc2C(=O)NCc2ccco2)c1	0.7	9.2	-0.3	7.5	-2.2	3.5	/
COc1cnn(-c2ccc(F)cc2)c(=O)c1Br	3.3	-21.0	-0.9	10.0	-2.6	-2.9	/
N#CCSc1ncccc1-c1nc2ccccc2[nH]1	4.6	15.6	-1.0	-1.9	0.6	2.1	/
CCOc1cc(N2CCOCC2)c(OCC)cc1NC(=O)COC(=O)COc1cc(C)cc(C)c1	6.2	5.5	-1.1	7.3	-3.9	1.9	/
COc1ccc(Cn2ccc3ccc(-c4ccc5ccn(Cc6ccc(C#N)cc6)c5c4)cc32)cc1	/	/	/	/	/	37.9*	0.9
SMILES	NR2E3 ag-1	NR2E3 ag-2	PG9 Ab binder	MC4R antagonist	MC4R ag barr	NR1D1 modulator	NR1D1 mod conf	others
CC(C)(C)c1nn(-c2ccccc2)c2[nH]c(=O)c(CNc3ccc4c(c3)OCCO4)cc12	8.4	-14.5	0.6	14.9	1.0	-5.0	/
CCn1c2ccccc2c2cc(NC(=O)CSc3nnc(-c4cccc(Cl)c4)o3)ccc21	-1.5	-11.5	1.7	3.8	0.3	31.9*	10.6
O=c1cc(-c2ccncc2)oc2c1ccc1ccccc12	-0.8	16.4	0.8	-19.2	-1.5	-3.9	/
O=C(Cc1ccccc1[N+](=O)[O-])N1CCN(S(=O)(=O)c2ccccc2)CC1	0.5	16.1	-1.4	-0.9	-1.3	-1.6	/
CC(=O)c1ccc(N2CCN(S(=O)(=O)c3cc(-c4cc(C)no4)ccc3C(C)C)CC2)cc1	-1.4	-3.8	1.2	9.8	-3.7	25.8*	21.6*
Cc1ccc(-n2ncc3c(NNC(=O)c4ccco4)ncnc32)cc1Cl	-0.3	-20.1	0.5	7.3	-2.3	3.9	/
CCOC(=O)c1c(NC(=O)Cn2cnc([N+](=O)[O-])n2)sc2c1CCCC2	4.3	8.0	-1.4	-4.2	1.6	3.7	/
Cc1cc2ccccc2nc1SCC(=O)N1c2ccccc2CC1C (centres undefined)	3.9	-1.9	0.8	1.6	-1.8	146.5*	-1.7
COc1ccc(CCNC(=O)CSc2nc(N)c(C#N)c(-c3cccs3)c2C#N)cc1OC	3.1	0.9	0.2	8.0	-1.1	37.3*	22.9*
CCCCCNC(=O)c1c[nH]c2ccc(S(=O)(=O)N3CCC4(CC3)OCCO4)cc2c1=O	-2.5	5.1	0.5	3.6	0.7	37.7*	48.3*	RORg counter=>40
O=C(CSc1ncnc2c1oc1ccccc12)Nc1ccccc1F	4.0	-10.6	0.6	9.5	0.5	606.2*	615.7*	RORg counter=>40
CCOC(=O)CC(=O)CSc1nc2c(sc(=S)n2-c2ccccc2)c(=O)[nH]1	-0.6	-13.1	-0.9	8.1	-0.4	-6.5	/
O=C(CSc1nc2c(c(C(F)(F)F)n1)CCc1ccccc1-2)NCc1ccccc1	-1.0	-15.3	0.3	6.1	0.8	97.5*	40.3*	RORg counter=i
CCOC(=O)c1sc(NC(=O)c2cc3ccccc3o2)nc1C	2.5	-73.3	2.9	3.6	-1.3	30.1*	4.9
O=C(Nc1cc([N+](=O)[O-])ccc1O)NC1CCS(=O)(=O)C1 (centres undefined)	-0.6	4.1	-3.4	-2.2	-1.0	15.8*	14.7*
CC(C)CC[n+]1ccccc1/C=C/c1ccc(N(C)C)cc1	-8.2	-15.9	-11.3	-10.6	-2.3	31.6*	30.1*	RORg counter=>40
COc1cc2c(cc1OC)CN(C(=O)CSc1nc(N)c(C#N)cc1C#N)CC2	2.4	-6.4	/	-0.6	1.9	37.3*	47.2*	RORg counter=>40
COC(=O)c1ccc(CNC(=O)COC(=O)/C=C/c2cccc(OC)c2)cc1	/	-6.2	-0.8	0.5	0.2	-5.8	/
Cc1occc1-c1nnc(SCC(=O)NC2CCCC2)n1C	1.6	-24.7	-1.0	18.0	1.2	3.0	/
